ChEMBL document CHEMBL3091335, “Design and synthesis of potent and selective P2X₃ receptor antagonists derived from PPADS as potential pain modulators” (Eur J Med Chem, 2013)
Positions count from the first letter of the chain named.

Legend:
[1] = molecular target: T1, P2X purinoceptor 1 (Mus musculus, UniProt P51576); experiment: Antagonist activity at recombinant mouse P2X1 receptor expressed in Xenopus oocytes assessed as inhibition of ATP-induced ion current preincubated for 20 mins followed by ATP addition by two-electrode voltage clamp assay; type: cell-based
T1 sequence (P51576 whole entry): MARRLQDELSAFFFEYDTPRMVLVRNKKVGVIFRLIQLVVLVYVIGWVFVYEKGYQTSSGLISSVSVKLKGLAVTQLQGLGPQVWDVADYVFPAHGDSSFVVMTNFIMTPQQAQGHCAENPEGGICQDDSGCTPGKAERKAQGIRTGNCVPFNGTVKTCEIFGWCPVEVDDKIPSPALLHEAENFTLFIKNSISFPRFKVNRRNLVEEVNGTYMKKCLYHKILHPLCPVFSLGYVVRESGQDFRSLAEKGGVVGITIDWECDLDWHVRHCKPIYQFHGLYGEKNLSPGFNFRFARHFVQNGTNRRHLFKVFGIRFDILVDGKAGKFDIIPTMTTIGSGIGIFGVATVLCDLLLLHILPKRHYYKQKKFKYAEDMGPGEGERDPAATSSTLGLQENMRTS
Procedure, shortened: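 Defolliculated Xenopus oocytes were injected with mP2X1 or hP2X3 cRNA (40 nL), held 24 h at 18 °C in Barth's solution, then stored at 4 °C for up to 12 days. Two-electrode voltage clamp was run at Vh −70 mV in HEPES/BaCl2 buffer at pH 7.5. ATP was superfused for 60–120 s with 20 min washout. Currents were normalized to the ATP response, giving % inhibition or IC50 from inhibition curves; mean ± SEM, n≥3.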

[2] = molecular target: T2, P2X purinoceptor 1 (Rattus norvegicus, UniProt P47824); experiment: Antagonist activity at recombinant rat P2X1 receptor expressed in Xenopus oocytes assessed as ion flux stimulation; type: cell-based
T2 sequence (P47824 whole entry): T1 sequence (P51576 whole entry) with G60D, M108V, A113T, H180R, L223Q, S231N, E260K, R314H, R381H, A384V

[3] = molecular target: T3, P2X purinoceptor 7 (Homo sapiens, UniProt Q99572); experiment: Antagonist activity at recombinant human P2X7 receptor assessed as inhibition of BzATP-mediated Yo-Pro uptake measured for 1 hr by FLIPR assay
T3 sequence (Q99572 whole entry): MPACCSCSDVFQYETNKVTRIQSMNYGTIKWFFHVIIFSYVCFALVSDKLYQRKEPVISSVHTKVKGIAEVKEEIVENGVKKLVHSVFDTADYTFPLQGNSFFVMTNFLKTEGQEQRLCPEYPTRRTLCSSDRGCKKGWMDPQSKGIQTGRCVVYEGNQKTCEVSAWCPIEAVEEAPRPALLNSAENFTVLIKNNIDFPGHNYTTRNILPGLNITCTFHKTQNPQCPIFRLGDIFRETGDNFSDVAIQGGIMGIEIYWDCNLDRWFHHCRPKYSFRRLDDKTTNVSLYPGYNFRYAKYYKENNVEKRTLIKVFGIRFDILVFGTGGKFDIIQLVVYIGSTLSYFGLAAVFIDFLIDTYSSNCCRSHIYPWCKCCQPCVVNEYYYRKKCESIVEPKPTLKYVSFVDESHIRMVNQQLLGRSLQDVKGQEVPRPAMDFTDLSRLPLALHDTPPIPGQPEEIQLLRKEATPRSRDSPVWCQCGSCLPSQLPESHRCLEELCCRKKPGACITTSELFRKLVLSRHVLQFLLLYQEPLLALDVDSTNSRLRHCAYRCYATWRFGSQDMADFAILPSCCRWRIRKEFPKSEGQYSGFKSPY

[4] = molecular target: T3, P2X purinoceptor 7; experiment: Antagonist activity at human P2X7 receptor expressed in HEK293 cells assessed as inhibition of BzATP-induced accumulation of ethidium+ after 120 mins by fluorescence assay; type: cell-based

Row | IC50 [1] [nM] | IC50 [2] [nM] | IC50 [3] [nM] | IC50 [4] [nM] | SMILES
1 | 30 | 43 |  |  | Cc1nc(/N=N/c2ccc(C(=O)O)cc2)c(COP(=O)(O)O)c(C=O)c1O
2 |  |  | 210 | 158 | CN([C@@H](Cc1ccc(OS(=O)(=O)c2cccc3cnccc23)cc1)C(=O)N1CCN(c2ccccc2)CC1)S(=O)(=O)c1cccc2cnccc12
